Measured values gathered from unrelated publications.
Compare with care: the assays were run in different laboratories.
Target: Dual specificity mitogen-activated protein kinase kinase 1 (MAP2K1, Homo sapiens, UniProt Q02750)

C#Cc1n[nH]c2c(-c3cn([C@@H](C)c4ccccc4)c(=O)[nH]c3=O)cc(F)cc12 has an inhibition of 6.6% (enzyme activity, inhibitor; 0.1 µM).
Cn1cncc1[C@](O)(COc1ccc(C#N)cc1-c1ccc(OC(F)(F)F)cc1)c1ccc(C#N)cc1 has a remaining binding of 100% (cell-free assay, competition with immobilised ligand; 1 µM).
For Nc1ncc(-c2nc(N3CCOCC3)nc(N3CCOCC3)n2)c(C(F)F)n1, the remaining binding was 83% (binding, competition with immobilised ligand; 10 µM).
The remaining signal of O=c1[nH]c2ccccc2n1C1CCN(Cc2ccc(-c3[nH]c4cc5ncnc5cc4nc3-c3ccccc3)cc2)CC1 is reported as 96.8% (cell-free assay; 0.5 µM).
Cc1nn(C)cc1-c1nc2c(N3CCN(Cc4ccc(Cl)cc4)CC3)c(Cl)cnc2[nH]1 has a remaining binding of 100% (binding, competition with immobilised ligand; 1 µM).
CC(C)(C)c1cc(C=C(C#N)C#N)cc(Br)c1O has a remaining activity of 90.8% (enzyme activity, inhibitor; 0.5 µM).
Cn1cc(-c2cccc(N3CCc4c(sc5c4CC(C)(C)C5)C3=O)c2CO)cc(Nc2ccncn2)c1=O gave an inhibition of 0% (enzyme activity, inhibitor; 1 µM).
N#CC1(c2ccccn2)CCN(Cc2cc(C(=O)O)c(=O)n3ccccc23)CC1 has a remaining binding of 95% (cell-free assay, competition with immobilised ligand; 1 µM).
With Cn1cc(-c2cc(F)cc(N3CCn4c(cc5c4CCCC5)C3=O)c2CO)cc(Nc2ccc(N3CCN(C4COC4)CC3)cn2)c1=O the inhibition was 6% (enzyme activity, inhibitor; 0.1 µM).
The inhibition of C#Cc1n[nH]c2c(-c3cn([C@@H](C)c4ccccn4)c(=O)[nH]c3=O)cc(F)cc12 is reported as 12% (enzyme activity, inhibitor; 0.1 µM).
The remaining binding of COc1ncccc1-c1cnn2ccc(N3CCN(C(=O)OC(C)C)CC3)nc12 is reported as 100% (binding, competition with immobilised ligand; 1 µM).
